pIC50, pKd: −log10 of the molar value.
Tests used:
hERG (KCNH2) = hERG (KCNH2) (Homo sapiens, UniProt Q12809); assay: Inhibition of human ERG at 10 uM by cell-based electrophysiology assay
[1] = Metabolic stability in human liver microsomes assessed as parent compound metabolism after 30 mins by LC-MS analysis; format: ADME, Microsome; settings: read-out: Drug metabolism
Outline: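 Test compound at 10 μM with pooled mixed-gender human liver microsomes (1 mg/mL protein), NADPH 1 mM, UDPGA 2.5 mM and MgCl2 3 mM in 10 mM PBS at 37 °C for 0 and 30 min. Controls omit NADPH/UDPGA. Compound remaining measured by LC–MS; reported as percent of parent metabolized at 30 min.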

[2] = Metabolic stability in mouse liver microsomes assessed as parent compound metabolism after 30 mins by LC-MS analysis; format: ADME, Microsome; settings: read-out: Drug metabolism
Outline: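 Male CD1 mouse liver microsomes (1 mg/mL protein) incubated with 10 μM compound plus NADPH 1 mM, UDPGA 2.5 mM and MgCl2 3 mM in 10 mM PBS at 37 °C for 0 and 30 min. NADPH/UDPGA-free controls included. LC–MS quantitation of remaining compound; reported as percent parent metabolized after 30 min.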

Aurora kinase A = target: T1, Aurora kinase A (Homo sapiens, UniProt O14965); assay: Inhibition of GST-tagged human Aurora A kinase expressed in baculovirus system
T1 sequence (O14965 whole entry): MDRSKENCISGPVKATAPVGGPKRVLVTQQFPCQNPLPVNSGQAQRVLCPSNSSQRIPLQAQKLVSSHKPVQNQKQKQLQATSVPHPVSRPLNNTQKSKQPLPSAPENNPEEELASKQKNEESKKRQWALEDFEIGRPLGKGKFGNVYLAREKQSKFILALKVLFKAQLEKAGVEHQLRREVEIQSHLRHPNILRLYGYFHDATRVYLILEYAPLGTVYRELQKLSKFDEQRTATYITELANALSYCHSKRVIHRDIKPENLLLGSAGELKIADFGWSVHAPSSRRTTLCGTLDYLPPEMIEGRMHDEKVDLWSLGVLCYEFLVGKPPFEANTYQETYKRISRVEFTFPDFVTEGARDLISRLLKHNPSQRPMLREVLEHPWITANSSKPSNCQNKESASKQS

SW-620 = assay: cells; settings: Homo sapiens, SW-620, 72 h
[3] = Binding affinity to FLT3 ITD mutant
[4] = target: T2, Receptor-type tyrosine-protein kinase FLT3 (Homo sapiens, UniProt P36888)
T2 sequence (P36888 whole entry): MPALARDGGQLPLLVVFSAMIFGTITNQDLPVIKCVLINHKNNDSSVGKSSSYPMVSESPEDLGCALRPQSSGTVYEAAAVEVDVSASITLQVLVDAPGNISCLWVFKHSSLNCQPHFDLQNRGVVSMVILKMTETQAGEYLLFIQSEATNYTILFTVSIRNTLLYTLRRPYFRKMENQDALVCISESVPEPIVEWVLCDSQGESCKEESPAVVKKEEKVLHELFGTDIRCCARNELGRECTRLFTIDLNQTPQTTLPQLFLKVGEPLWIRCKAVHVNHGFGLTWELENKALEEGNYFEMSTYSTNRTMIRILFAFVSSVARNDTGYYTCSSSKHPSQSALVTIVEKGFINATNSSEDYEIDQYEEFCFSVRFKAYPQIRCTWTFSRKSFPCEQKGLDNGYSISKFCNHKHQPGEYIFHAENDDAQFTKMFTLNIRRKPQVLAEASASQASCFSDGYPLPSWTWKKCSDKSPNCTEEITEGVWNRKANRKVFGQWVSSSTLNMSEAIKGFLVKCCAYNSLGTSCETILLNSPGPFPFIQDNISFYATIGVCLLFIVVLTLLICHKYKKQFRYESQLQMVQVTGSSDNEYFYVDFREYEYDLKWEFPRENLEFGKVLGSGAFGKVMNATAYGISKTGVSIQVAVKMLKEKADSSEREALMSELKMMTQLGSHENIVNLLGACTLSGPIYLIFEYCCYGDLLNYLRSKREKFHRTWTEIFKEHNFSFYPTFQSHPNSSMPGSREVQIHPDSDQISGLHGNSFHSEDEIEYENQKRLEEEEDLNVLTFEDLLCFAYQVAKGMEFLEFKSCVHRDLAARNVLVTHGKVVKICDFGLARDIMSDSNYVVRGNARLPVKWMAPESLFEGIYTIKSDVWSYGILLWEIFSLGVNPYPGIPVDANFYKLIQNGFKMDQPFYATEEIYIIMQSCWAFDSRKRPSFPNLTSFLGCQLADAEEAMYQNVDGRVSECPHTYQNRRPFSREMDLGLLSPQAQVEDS

[5] = target: Voltage-gated inwardly rectifying potassium channel KCNH2 (Homo sapiens, UniProt Q12809); assay: Inhibition of human ERG by cell-based electrophysiology assay
Sequence of Voltage-gated inwardly rectifying potassium channel KCNH2 (Q12809 whole entry): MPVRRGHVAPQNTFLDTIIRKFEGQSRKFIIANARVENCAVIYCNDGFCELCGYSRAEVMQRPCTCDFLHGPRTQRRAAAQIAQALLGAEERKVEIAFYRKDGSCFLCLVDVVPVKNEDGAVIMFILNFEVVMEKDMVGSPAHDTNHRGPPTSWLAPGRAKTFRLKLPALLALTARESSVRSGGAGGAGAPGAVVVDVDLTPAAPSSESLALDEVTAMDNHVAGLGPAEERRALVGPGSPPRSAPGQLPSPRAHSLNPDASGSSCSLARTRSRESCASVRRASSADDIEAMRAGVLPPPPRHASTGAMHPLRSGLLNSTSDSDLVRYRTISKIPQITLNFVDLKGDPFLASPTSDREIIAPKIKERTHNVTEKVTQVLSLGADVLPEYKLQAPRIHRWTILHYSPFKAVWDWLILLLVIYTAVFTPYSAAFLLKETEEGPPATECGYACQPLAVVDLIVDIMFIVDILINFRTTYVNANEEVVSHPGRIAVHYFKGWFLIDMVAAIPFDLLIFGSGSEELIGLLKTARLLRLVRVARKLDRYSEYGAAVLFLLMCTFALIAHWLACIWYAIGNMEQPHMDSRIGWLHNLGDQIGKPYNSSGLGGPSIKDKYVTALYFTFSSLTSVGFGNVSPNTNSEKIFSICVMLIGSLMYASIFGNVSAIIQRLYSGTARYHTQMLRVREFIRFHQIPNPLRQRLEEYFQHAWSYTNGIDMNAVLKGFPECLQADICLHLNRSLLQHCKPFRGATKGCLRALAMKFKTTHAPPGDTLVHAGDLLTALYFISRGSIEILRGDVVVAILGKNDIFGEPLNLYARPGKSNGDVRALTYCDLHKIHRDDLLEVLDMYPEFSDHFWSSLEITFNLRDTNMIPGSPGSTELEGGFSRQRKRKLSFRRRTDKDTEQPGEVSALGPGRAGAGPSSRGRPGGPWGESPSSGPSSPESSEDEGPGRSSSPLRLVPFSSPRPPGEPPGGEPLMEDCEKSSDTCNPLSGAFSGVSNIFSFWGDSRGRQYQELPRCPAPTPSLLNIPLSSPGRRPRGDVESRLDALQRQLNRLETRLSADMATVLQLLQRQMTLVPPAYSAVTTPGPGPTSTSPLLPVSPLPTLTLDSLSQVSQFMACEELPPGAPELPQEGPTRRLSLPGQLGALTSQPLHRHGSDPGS

Sequence of hERG (KCNH2) (Q12809 whole entry): as above

SMILES	inhibition at 10 µM (hERG (KCNH2))	metabolised at 0.5 h [1]	metabolised at 0.5 h [2]	pIC50 (Aurora kinase A)	GI50 (SW-620)	pKd [3]	pKd [4]	pIC50 [5]
Cc1cc(CN2CCN(c3c(Cl)cnc4[nH]c(-c5cnn(CC(F)F)c5)nc34)CC2)no1	82%	0%	12%	7.35	1600 nM	–	–	–
Cc1cc(CN2CCN(c3c(Cl)cnc4nc(-c5cccc(CN(C)C)c5)[nH]c34)CC2)no1	85%	36%	29%	7.27	840 nM	–	–	–
Cc1cc(CN2CCN(c3c(Br)cnc4nc(-c5nc(C)oc5C)[nH]c34)CC2)no1	–	–	–	5.66	4570 nM	–	–	–
Cc1cc(CN2CCN(c3c(Cl)cnc4nc(-c5cccc(CN6CCOCC6)c5)[nH]c34)CC2)no1	15%	71%	69%	7.33	113 nM	–	–	–
Cc1cc(CN2CCN(c3c(Cl)cnc4[nH]c(-c5ccc(N6CCN(C)CC6)cc5F)nc34)CC2)no1	81%	99%	65%	7.06	7500 nM	–	–	–
Cc1cc(CN2CCN(c3c(Cl)cnc4nc(-c5ccnn5C)[nH]c34)CC2)no1	–	–	–	6.83	3190 nM	–	–	–
Cc1cc(CN2CCN(c3c(Cl)cnc4nc(-c5ccc(N6CCN(C)CC6)c(F)c5)[nH]c34)CC2)no1	37%	68%	20%	7.96	380 nM	–	–	–
Cc1nn(C)cc1-c1nc2ncc(Cl)c(N3CCN(Cc4cnccn4)CC3)c2[nH]1	23%	76%	99%	7.57	1090 nM	–	–	–
Cc1nn(C)cc1-c1nc2c(N3CCN(Cc4ncn(C)n4)CC3)c(Cl)cnc2[nH]1	14%	24%	97%	7.03	3140 nM	–	–	–
Cc1cc(CN2CCN(c3c(Cl)cnc4[nH]c(-c5cnn(C(C)C)c5)nc34)CC2)no1	71%	17%	30%	7.46	2220 nM	–	–	–
Cc1cc(CN2CCN(c3c(Br)cnc4nc(-c5ccc(N6CCN(C)CC6)cc5)[nH]c34)CC2)no1	75%	86%	36%	–	–	8.31	8.92	–
Cc1cc(CN2CCN(c3c(Cl)cnc4nc(-c5ccc(N6CCN(C)CC6)cc5)[nH]c34)CC2)no1	–	89%	25%	–	570 nM	–	–	–
Cc1cc(CN2CCN(c3c(Cl)cnc4[nH]c(-c5cn(C)nc5C)nc34)CC2)no1	–	38%	48%	7.89	597 nM	8.00	8.62	5.20
CCn1cc(-c2nc3ncc(Cl)c(N4CCN(Cc5cc(C)on5)CC4)c3[nH]2)cn1	51%	22%	16%	7.39	2180 nM	–	–	–
Cc1cc(CN2CCN(c3c(Cl)cnc4[nH]c(-c5cccc(OCCN(C)C)c5)nc34)CC2)no1	88%	18%	23%	6.89	850 nM	–	–	–
Cc1cc(CN2CCN(c3c(Cl)cnc4[nH]c(-c5ccoc5)nc34)CC2)no1	–	–	–	7.17	6500 nM	–	–	–

Source: ChEMBL document CHEMBL2203264, “Optimization of imidazo[4,5-b]pyridine-based kinase inhibitors: identification of a dual FLT3/Aurora kinase inhibitor as an orally bioavailable preclinical development candidate for the treatment of acute myeloid leukemia” (J Med Chem, 2012)
